Measured values reported in ChEMBL document CHEMBL1137337, “Design, synthesis, and biological evaluation of new cyclic melanotropin peptide analogues selective for the human melanocortin-4 receptor” (J Med Chem, 2006).
Active and inactive are the calls of the source. No cut-off for these calls is given here.

Target: T1, Melanocortin receptor 4 (Homo sapiens, UniProt P32245)
Assay: Displacement of [125I]NDP-alphaMSH from human MC4 receptor expressed in HEK293 cells
Format: cell-based
In short: (§1)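 Whole-cell competition used transfected HEK293 cells seeded 48 h ahead at 100 000 cells/well. Binding buffer was MEM with 25 mM HEPES pH 7.4, 0.2% BSA, 1 mM 1,10-phenanthroline, leupeptin and bacitracin. Radioactivity was gamma-counted, and IC50 was obtained by nonlinear least-squares fit.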

T1 sequence (P32245 whole entry): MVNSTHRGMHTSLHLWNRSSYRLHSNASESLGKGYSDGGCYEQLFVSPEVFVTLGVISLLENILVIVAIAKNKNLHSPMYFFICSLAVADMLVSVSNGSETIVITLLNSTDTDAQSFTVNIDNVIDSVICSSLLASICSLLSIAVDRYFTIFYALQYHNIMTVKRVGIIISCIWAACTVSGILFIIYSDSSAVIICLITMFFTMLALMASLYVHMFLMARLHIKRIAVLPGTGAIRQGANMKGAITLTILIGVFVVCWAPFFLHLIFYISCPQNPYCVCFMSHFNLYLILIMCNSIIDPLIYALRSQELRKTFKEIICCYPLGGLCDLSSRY

| SMILES | Activity | IC50 |
| --- | --- | --- |
| CC(=O)N[C@H]1CCC(=O)NCCC(C(=O)N[C@@H](Cc2c[nH]c3ccccc23)C(N)=O)N(CCCCN=C(N)N)C(=O)[C@@H](Cc2ccccc2)NC(=O)[C@H](Cc2c[nH]cn2)NC1=O (stereo not given in full) | inactive |  |
| CC(=O)N[C@H]1CSSC[C@@H](C(=O)N[C@@H](Cc2c[nH]c3ccccc23)C(N)=O)N(CCCCN=C(N)N)C(=O)[C@@H](Cc2ccccc2)NC(=O)[C@H](Cc2cnc[nH]2)NC1=O |  | 1.8 nM |

Target: T2, Melanocortin receptor 5 (Homo sapiens, UniProt P33032)
T2 sequence (P33032 whole entry): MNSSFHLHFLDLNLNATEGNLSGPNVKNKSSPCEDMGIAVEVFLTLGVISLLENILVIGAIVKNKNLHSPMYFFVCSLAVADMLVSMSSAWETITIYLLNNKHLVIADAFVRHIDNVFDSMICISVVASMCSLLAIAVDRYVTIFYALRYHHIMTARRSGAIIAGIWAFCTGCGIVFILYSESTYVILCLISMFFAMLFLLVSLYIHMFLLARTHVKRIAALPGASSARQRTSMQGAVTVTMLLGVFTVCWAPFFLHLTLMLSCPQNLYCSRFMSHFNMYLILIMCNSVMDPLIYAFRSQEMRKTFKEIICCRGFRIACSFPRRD
Assay: Displacement of [125I]NDP-alphaMSH from human MC5 receptor expressed in HEK293 cells
Format: cell-based
In short: as §1

| SMILES | Activity |
| --- | --- |
| CC(=O)N[C@H]1CCC(=O)NCCC(C(=O)N[C@@H](Cc2c[nH]c3ccccc23)C(N)=O)N(CCCCN=C(N)N)C(=O)[C@@H](Cc2ccccc2)NC(=O)[C@H](Cc2c[nH]cn2)NC1=O (stereo not given in full) | inactive |
| CC(=O)N[C@H]1CSSC[C@@H](C(=O)N(CCCCN=C(N)N)[C@@H](Cc2c[nH]c3ccccc23)C(N)=O)NC(=O)[C@@H](Cc2ccccc2)NC(=O)[C@H](Cc2c[nH]cn2)NC1=O | inactive |

Target: T3, Melanocortin receptor 3 (Homo sapiens, UniProt P41968)
T3 sequence (P41968 whole entry): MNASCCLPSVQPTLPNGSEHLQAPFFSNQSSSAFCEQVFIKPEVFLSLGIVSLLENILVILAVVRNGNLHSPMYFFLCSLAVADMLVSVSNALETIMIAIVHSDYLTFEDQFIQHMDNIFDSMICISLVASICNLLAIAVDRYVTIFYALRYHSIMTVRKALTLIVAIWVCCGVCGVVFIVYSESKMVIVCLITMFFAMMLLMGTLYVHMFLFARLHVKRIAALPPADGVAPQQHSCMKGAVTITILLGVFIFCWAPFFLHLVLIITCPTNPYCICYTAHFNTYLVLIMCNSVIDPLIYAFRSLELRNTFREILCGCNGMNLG
Assay: Activity at hMC3R transfected in HEK293 cells assessed as intracellular cAMP accumulation
Format: functional, cell-based
In short: (§2)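 HEK293 cells stably carrying the human MC receptor were seeded 48 h ahead at 50 000 cells/well. They were preincubated 1 min at 37 °C in EBSS with IBMX, then exposed to peptide at 10⁻¹⁰ to 10⁻⁵ M for 3 min at 37 °C. Ice-cold Tris/EDTA stopped the reaction, and lysates were boiled 15 min. Total cAMP was measured by competitive binding kit, and EC50 was obtained by nonlinear least-squares fit.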

| SMILES | Activity |
| --- | --- |
| CC(=O)N[C@H]1CCC(=O)NCCC(C(=O)N[C@@H](Cc2c[nH]c3ccccc23)C(N)=O)N(CCCCN=C(N)N)C(=O)[C@@H](Cc2ccccc2)NC(=O)[C@H](Cc2c[nH]cn2)NC1=O (stereo not given in full) | inactive |
| CC(=O)N[C@H]1CSSC[C@@H](C(=O)N(CCCCN=C(N)N)[C@@H](Cc2c[nH]c3ccccc23)C(N)=O)NC(=O)[C@@H](Cc2ccccc2)NC(=O)[C@H](Cc2c[nH]cn2)NC1=O | inactive |

Target: T1, Melanocortin receptor 4
Assay: Activity at hMC4R transfected in HEK293 cells assessed as intracellular cAMP accumulation
Format: functional, cell-based
In short: as §2

| SMILES | Activity |
| --- | --- |
| CC(=O)N[C@H]1CCC(=O)NCCC(C(=O)N[C@@H](Cc2c[nH]c3ccccc23)C(N)=O)N(CCCCN=C(N)N)C(=O)[C@@H](Cc2ccccc2)NC(=O)[C@H](Cc2c[nH]cn2)NC1=O (stereo not given in full) | inactive |

Target: T2, Melanocortin receptor 5
Assay: Activity at hMC5R transfected in HEK293 cells assessed as intracellular cAMP accumulation
Format: functional, cell-based
In short: as §2

| SMILES | Activity |
| --- | --- |
| CC(=O)N[C@H]1CCC(=O)NCCC(C(=O)N[C@@H](Cc2c[nH]c3ccccc23)C(N)=O)N(CCCCN=C(N)N)C(=O)[C@@H](Cc2ccccc2)NC(=O)[C@H](Cc2c[nH]cn2)NC1=O (stereo not given in full) | inactive |
| CC(=O)N[C@H]1CSSC[C@@H](C(=O)N(CCCCN=C(N)N)[C@@H](Cc2c[nH]c3ccccc23)C(N)=O)NC(=O)[C@@H](Cc2ccccc2)NC(=O)[C@H](Cc2c[nH]cn2)NC1=O | inactive |

Target: T4, Melanocyte-stimulating hormone receptor (Homo sapiens, UniProt Q01726)
T4 sequence (Q01726 whole entry, looked up): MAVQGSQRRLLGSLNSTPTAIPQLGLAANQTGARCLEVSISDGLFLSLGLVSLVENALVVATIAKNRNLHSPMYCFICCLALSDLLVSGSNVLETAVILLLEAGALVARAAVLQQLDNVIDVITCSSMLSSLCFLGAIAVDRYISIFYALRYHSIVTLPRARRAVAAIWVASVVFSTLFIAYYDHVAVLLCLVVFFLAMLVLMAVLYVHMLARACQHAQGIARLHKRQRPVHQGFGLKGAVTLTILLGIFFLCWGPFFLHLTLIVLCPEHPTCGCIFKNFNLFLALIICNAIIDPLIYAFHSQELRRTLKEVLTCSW
Assay: Displacement of [125I]NDP-alphaMSH from human MC1 receptor expressed in HEK293 cells relative to MT2
Format: cell-based
In short: (§3)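 Binding efficiency was measured in the whole-cell [¹²⁵I]NDP-α-MSH competition assay on receptor-transfected HEK293 cells (30 min, 37 °C). It is expressed as the peptide's maximal percentage specific binding relative to MTII agonist binding, with peptides tested at 10⁻¹⁰ to 10⁻⁵ M.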

| SMILES | Activity |
| --- | --- |
| CC(=O)N[C@H]1CCC(=O)NCCC(C(=O)N[C@@H](Cc2c[nH]c3ccccc23)C(N)=O)N(CCCCN=C(N)N)C(=O)[C@@H](Cc2ccccc2)NC(=O)[C@H](Cc2c[nH]cn2)NC1=O (stereo not given in full) | < 10% |
| CC(=O)N[C@H]1CSSC[C@@H](C(=O)N(CCCCN=C(N)N)[C@@H](Cc2c[nH]c3ccccc23)C(N)=O)NC(=O)[C@@H](Cc2ccccc2)NC(=O)[C@H](Cc2c[nH]cn2)NC1=O | < 10% |

Target: T3, Melanocortin receptor 3
Assay: Displacement of [125I]NDP-alphaMSH from human MC3 receptor expressed in HEK293 cells relative to MT2
Format: cell-based
In short: as §3

| SMILES | Activity |
| --- | --- |
| CC(=O)N[C@H]1CCC(=O)NCCC(C(=O)N[C@@H](Cc2c[nH]c3ccccc23)C(N)=O)N(CCCCN=C(N)N)C(=O)[C@@H](Cc2ccccc2)NC(=O)[C@H](Cc2c[nH]cn2)NC1=O (stereo not given in full) | 50% |
| CC(=O)N[C@H]1CSSC[C@@H](C(=O)N(CCCCN=C(N)N)[C@@H](Cc2c[nH]c3ccccc23)C(N)=O)NC(=O)[C@@H](Cc2ccccc2)NC(=O)[C@H](Cc2c[nH]cn2)NC1=O | 50% |

Target: T1, Melanocortin receptor 4
Assay: Displacement of [125I]NDP-alphaMSH from human MC4 receptor expressed in HEK293 cells relative to MT2
Format: cell-based
In short: as §3

| SMILES | Activity |
| --- | --- |
| CC(=O)N[C@H]1CCC(=O)NCCC(C(=O)N[C@@H](Cc2c[nH]c3ccccc23)C(N)=O)N(CCCCN=C(N)N)C(=O)[C@@H](Cc2ccccc2)NC(=O)[C@H](Cc2c[nH]cn2)NC1=O (stereo not given in full) | 0% |
| CC(=O)N[C@H]1CSSC[C@@H](C(=O)N(CCCCN=C(N)N)[C@@H](Cc2c[nH]c3ccccc23)C(N)=O)NC(=O)[C@@H](Cc2ccccc2)NC(=O)[C@H](Cc2c[nH]cn2)NC1=O | 50% |

Target: T2, Melanocortin receptor 5
Assay: Displacement of [125I]NDP-alphaMSH from human MC5 receptor expressed in HEK293 cells relative to MT2
Format: cell-based
In short: as §3

| SMILES | Activity |
| --- | --- |
| CC(=O)N[C@H]1CCC(=O)NCCC(C(=O)N[C@@H](Cc2c[nH]c3ccccc23)C(N)=O)N(CCCCN=C(N)N)C(=O)[C@@H](Cc2ccccc2)NC(=O)[C@H](Cc2c[nH]cn2)NC1=O (stereo not given in full) | 0% |
| CC(=O)N[C@H]1CSSC[C@@H](C(=O)N(CCCCN=C(N)N)[C@@H](Cc2c[nH]c3ccccc23)C(N)=O)NC(=O)[C@@H](Cc2ccccc2)NC(=O)[C@H](Cc2c[nH]cn2)NC1=O | 0% |

Target: T4, Melanocyte-stimulating hormone receptor
Assay: Activity at hMC1R transfected in HEK293 cells assessed as intracellular cAMP accumulation relative to MT2
Format: functional, cell-based
Parameters: concentration or dose not given beside the values

| SMILES | Activity |
| --- | --- |
| CC(=O)N[C@H]1CCC(=O)NCCC(C(=O)N[C@@H](Cc2c[nH]c3ccccc23)C(N)=O)N(CCCCN=C(N)N)C(=O)[C@@H](Cc2ccccc2)NC(=O)[C@H](Cc2c[nH]cn2)NC1=O (stereo not given in full) | 0% |
| CC(=O)N[C@H]1CSSC[C@@H](C(=O)N(CCCCN=C(N)N)[C@@H](Cc2c[nH]c3ccccc23)C(N)=O)NC(=O)[C@@H](Cc2ccccc2)NC(=O)[C@H](Cc2c[nH]cn2)NC1=O | 0% |

Target: T3, Melanocortin receptor 3
Assay: Activity at hMC3R transfected in HEK293 cells assessed as intracellular cAMP accumulation relative to MT2
Format: functional, cell-based
Parameters: concentration or dose not given beside the values

| SMILES | Activity |
| --- | --- |
| CC(=O)N[C@H]1CCC(=O)NCCC(C(=O)N[C@@H](Cc2c[nH]c3ccccc23)C(N)=O)N(CCCCN=C(N)N)C(=O)[C@@H](Cc2ccccc2)NC(=O)[C@H](Cc2c[nH]cn2)NC1=O (stereo not given in full) | 0% |
| CC(=O)N[C@H]1CSSC[C@@H](C(=O)N(CCCCN=C(N)N)[C@@H](Cc2c[nH]c3ccccc23)C(N)=O)NC(=O)[C@@H](Cc2ccccc2)NC(=O)[C@H](Cc2c[nH]cn2)NC1=O | 0% |

Target: T1, Melanocortin receptor 4
Assay: Activity at hMC4R transfected in HEK293 cells assessed as intracellular cAMP accumulation relative to MT2
Format: functional, cell-based
Parameters: concentration or dose not given beside the values

| SMILES | Activity |
| --- | --- |
| CC(=O)N[C@H]1CCC(=O)NCCC(C(=O)N[C@@H](Cc2c[nH]c3ccccc23)C(N)=O)N(CCCCN=C(N)N)C(=O)[C@@H](Cc2ccccc2)NC(=O)[C@H](Cc2c[nH]cn2)NC1=O (stereo not given in full) | 0% |
| CC(=O)N[C@H]1CSSC[C@@H](C(=O)N(CCCCN=C(N)N)[C@@H](Cc2c[nH]c3ccccc23)C(N)=O)NC(=O)[C@@H](Cc2ccccc2)NC(=O)[C@H](Cc2c[nH]cn2)NC1=O | 18% |

Target: T2, Melanocortin receptor 5
Assay: Activity at hMC5R transfected in HEK293 cells assessed as intracellular cAMP accumulation relative to MT2
Format: functional, cell-based

| SMILES | Activity |
| --- | --- |
| CC(=O)N[C@H]1CCC(=O)NCCC(C(=O)N[C@@H](Cc2c[nH]c3ccccc23)C(N)=O)N(CCCCN=C(N)N)C(=O)[C@@H](Cc2ccccc2)NC(=O)[C@H](Cc2c[nH]cn2)NC1=O (stereo not given in full) | 0% |
| CC(=O)N[C@H]1CSSC[C@@H](C(=O)N(CCCCN=C(N)N)[C@@H](Cc2c[nH]c3ccccc23)C(N)=O)NC(=O)[C@@H](Cc2ccccc2)NC(=O)[C@H](Cc2c[nH]cn2)NC1=O | 0% |
